Legend:
[1] = test system: Nucleic Acid; assay: Ratio of drug level in brain to plasma in ICR mouse at 5 mg/kg, iv after 6 hrs by HPLC/MS/MS analysis; format: ADME, organism-based; parameters: dose 5 mg/kg, route intravenous
[2] = test system: Nucleic Acid; assay: Ratio of drug level in brain to plasma in ICR mouse at 10 mg/kg, po after 6 hrs by HPLC/MS/MS analysis; format: ADME, organism-based; parameters: dose 10 mg/kg, route oral
[3] = Plasma concentration in ICR mouse at 5 mg/kg, iv after 0.083 hrs by HPLC/MS/MS analysis; format: ADME, organism-based; parameters: dose 5 mg/kg, route intravenous
[4] = test system: Rattus norvegicus; assay: Gastrointestinal toxicity in Wistar rat assessed as ulcerogenic effect at 100 mg/kg, po measured after 17 hrs post treatment (Rvb =0.50 +/- 0.41); format: organism-based; parameters: dose 100 mg/kg, route oral; conditions: in vivo
Outline: (§1)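 Wistar rats, 150–200 g, eight per group, fasted at least 8 h with water ad libitum. Drug is given orally as a 0.5% CMC suspension at 10 ml/kg; controls get 0.5% CMC. Food is returned after 30 min. At 17 h rats are killed with CO₂ and stomachs removed. Damage score is the summed lesion lengths in mm per rat; mean ± SEM.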

[5] = test system: Nucleic Acid; assay: Ratio of drug level in brain to plasma in ICR mouse at 5 mg/kg, iv after 4 hrs by HPLC/MS/MS analysis; format: ADME, organism-based; parameters: dose 5 mg/kg, route intravenous
[6] = Drug level in ICR mouse brain at 5 mg/kg, iv after 2 hrs by HPLC/MS/MS analysis; format: ADME, organism-based; parameters: dose 5 mg/kg, route intravenous; conditions: read-out: Drug uptake
[7] = test system: Mus musculus; assay: Ratio of drug level in brain to plasma in ICR mouse at 5 mg/kg, iv
[8] = test system: Rattus norvegicus; assay: Antiinflammatory activity in Wistar albino rat assessed as inhibition of carrageenan-induced paw edema at 33.6 mg/kg, ig administered 1 hr before carrageenan challenge measured after 4 hrs post carrageenan challenge by plethysmometer; format: functional; conditions: po, route intragastric
Outline: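 Male Wistar rats (140–160 g), three groups of eight; drug as 0.5% CMC suspension i.g., controls given CMC only. 1 h later, 0.1 ml of 0.1% carrageenan in 0.9% NaCl injected sub-plantar into right hind paw. Paw volume read by plethysmometer hourly to 6 h and at 24 h; inhibition % = (Vc − Vt)/Vc × 100 from mean volume increases; mean ± SEM.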

[9] = test system: Nucleic Acid; assay: Ratio of drug level in brain to plasma in ICR mouse at 10 mg/kg, po after 4 hrs by HPLC/MS/MS analysis; format: ADME, organism-based; parameters: dose 10 mg/kg, route oral
[10] = test system: Rattus norvegicus; assay: Gastrointestinal toxicity in Wistar rat assessed as ulcerogenic effect at 108.8 mg/kg, po measured after 17 hrs post treatment (Rvb =0.50 +/- 0.41); format: organism-based; parameters: dose 108.8 mg/kg, route oral; conditions: in vivo; outline: as §1
[11] = biological target: Prostaglandin G/H synthase 1 (Homo sapiens, UniProt P23219); assay: Inhibition of COX1 in human HEL 92.1.7 cells assessed as thromboxane B2 production incubated for 30 mins before arachidonic acid addition measured after 15 mins by ELISA; format: cell-based
Outline: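 HEL92.1.7 cells at 10⁸/ml in fresh medium, incubated with drug (10⁻⁶–10 μM range) for 30 min at 37 °C. TXB₂ is measured in cell-free supernatant by ELISA and expressed as a ratio to vehicle-only cultures; mean ± SD; IC50 from the concentration–response curve.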

[12] = Apparent half life in ICR mouse at 5 mg/kg, iv; format: ADME, organism-based; parameters: dose 5 mg/kg, route intravenous; conditions: in vivo, read-out: t1/2(app) (converted)
[13] = test system: Nucleic Acid; assay: Ratio of drug level in brain to plasma in ICR mouse at 10 mg/kg, po after 0.083 hrs by HPLC/MS/MS analysis; format: ADME, organism-based; parameters: dose 10 mg/kg, route oral
[14] = test system: Nucleic Acid; assay: Ratio of drug level in brain to plasma in ICR mouse at 5 mg/kg, iv after 1 hr by HPLC/MS/MS analysis; format: ADME, organism-based; parameters: dose 5 mg/kg, route intravenous
[15] = biological target: T1, Prostaglandin G/H synthase 1 (Ovis aries, UniProt P05979); assay: Inhibition of ovine COX1 by EIA
T1 sequence (P05979 whole entry): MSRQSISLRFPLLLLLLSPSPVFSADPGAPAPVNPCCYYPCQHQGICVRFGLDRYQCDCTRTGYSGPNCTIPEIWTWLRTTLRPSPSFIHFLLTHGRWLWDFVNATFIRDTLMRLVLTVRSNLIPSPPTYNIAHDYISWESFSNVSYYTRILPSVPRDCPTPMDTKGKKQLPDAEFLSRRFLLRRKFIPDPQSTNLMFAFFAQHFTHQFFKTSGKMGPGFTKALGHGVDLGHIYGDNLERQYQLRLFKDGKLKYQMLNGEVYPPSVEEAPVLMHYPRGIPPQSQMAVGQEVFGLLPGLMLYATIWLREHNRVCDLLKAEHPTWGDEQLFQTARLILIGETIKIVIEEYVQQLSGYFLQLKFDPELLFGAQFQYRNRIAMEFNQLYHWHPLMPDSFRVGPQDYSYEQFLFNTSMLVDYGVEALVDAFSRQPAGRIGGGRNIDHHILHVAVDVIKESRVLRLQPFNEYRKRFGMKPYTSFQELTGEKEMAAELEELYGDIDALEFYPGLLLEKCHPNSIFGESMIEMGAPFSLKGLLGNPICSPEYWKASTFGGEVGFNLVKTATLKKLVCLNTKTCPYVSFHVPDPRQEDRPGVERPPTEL

[16] = biological target: T2, Prostaglandin G/H synthase 2 (Homo sapiens, UniProt P35354); assay: Inhibition of COX2 in LPS-stimulated and PMA-treated human U937 cells assessed as PGE2 production after 15 mins by ELISA; format: cell-based, U-937
T2 sequence (P35354 whole entry): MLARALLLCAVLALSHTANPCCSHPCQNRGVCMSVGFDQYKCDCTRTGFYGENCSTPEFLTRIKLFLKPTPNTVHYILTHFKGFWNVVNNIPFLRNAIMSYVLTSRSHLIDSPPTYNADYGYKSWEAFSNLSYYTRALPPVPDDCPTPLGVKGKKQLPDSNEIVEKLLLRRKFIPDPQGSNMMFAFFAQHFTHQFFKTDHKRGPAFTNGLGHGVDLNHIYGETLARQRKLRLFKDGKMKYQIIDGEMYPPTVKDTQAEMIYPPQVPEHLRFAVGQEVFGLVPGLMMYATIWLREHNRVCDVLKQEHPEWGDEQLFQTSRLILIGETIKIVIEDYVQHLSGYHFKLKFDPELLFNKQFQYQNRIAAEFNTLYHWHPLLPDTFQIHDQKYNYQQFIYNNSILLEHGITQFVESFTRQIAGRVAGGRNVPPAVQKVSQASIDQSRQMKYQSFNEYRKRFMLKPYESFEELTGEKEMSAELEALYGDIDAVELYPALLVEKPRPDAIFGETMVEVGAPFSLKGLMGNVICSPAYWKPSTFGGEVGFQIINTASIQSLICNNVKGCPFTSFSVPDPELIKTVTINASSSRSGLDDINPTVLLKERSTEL

[17] = test system: Mus musculus; assay: Ratio of drug level in brain to plasma in ICR mouse at 10 mg/kg, po
[18] = Apparent volume of distribution in ICR mouse at 5 mg/kg, iv; format: ADME, organism-based; parameters: dose 5 mg/kg, route intravenous; conditions: in vivo, read-out: Vz
[19] = Apparent half life in ICR mouse at 10 mg/kg, po; format: ADME, organism-based; parameters: dose 10 mg/kg, route oral; conditions: in vivo, read-out: t1/2(app) (converted)
[20] = Clearance in ICR mouse at 5 mg/kg, iv; format: ADME, organism-based; parameters: dose 5 mg/kg, route intravenous; conditions: in vivo

Prostaglandin G/H synthase 1 (Homo sapiens, UniProt P23219), sequence (P23219 whole entry): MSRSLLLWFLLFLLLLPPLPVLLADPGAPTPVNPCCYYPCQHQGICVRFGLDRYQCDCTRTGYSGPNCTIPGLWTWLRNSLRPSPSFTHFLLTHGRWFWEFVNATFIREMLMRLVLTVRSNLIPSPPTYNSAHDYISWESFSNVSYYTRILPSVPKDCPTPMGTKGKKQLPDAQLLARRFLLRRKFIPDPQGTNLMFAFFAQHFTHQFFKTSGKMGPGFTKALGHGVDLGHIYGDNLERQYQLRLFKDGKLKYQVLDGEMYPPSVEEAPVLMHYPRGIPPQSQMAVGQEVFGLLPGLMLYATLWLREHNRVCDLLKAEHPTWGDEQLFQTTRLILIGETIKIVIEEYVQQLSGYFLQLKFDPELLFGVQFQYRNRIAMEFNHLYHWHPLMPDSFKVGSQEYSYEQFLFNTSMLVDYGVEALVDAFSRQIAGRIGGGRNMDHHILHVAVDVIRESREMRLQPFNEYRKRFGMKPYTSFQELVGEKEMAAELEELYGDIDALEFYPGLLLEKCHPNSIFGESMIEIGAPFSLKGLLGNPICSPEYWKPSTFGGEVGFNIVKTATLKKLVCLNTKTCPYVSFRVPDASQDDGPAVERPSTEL

CC(C)Cc1ccc([C@H](C)C(=O)O)cc1 [DEXIBUPROFEN]
BPR [1]: 0.059 mL/g | BPR [2]: 0.036 mL/g | concentration at 0.083 h [3]: 34600 ng/mL | Activity [4]: Toxic | BPR [5]: 0.044 mL/g | concentration at 2 h [6]: 123 ng/g

CC(C)Cc1ccc([C@H](CF)C(=O)O)cc1
BPR [7]: 0.031 mL/g | inhibition in vivo at 33.6 mg/kg [8]: 41.3% | BPR [9]: 0.032 mL/g | Activity [10]: Toxic | concentration at 0.083 h [3]: 31600 ng/mL | IC50 [11]: 1.23 nM | inhibition [11]: Dose-dependent effect | half-life [12]: 52.8 min | BPR [13]: 0.027 mL/g | BPR [14]: 0.041 mL/g | IC50 [15]: 500 nM | IC50 [16]: 530 nM | concentration at 2 h [6]: 64.9 ng/g | BPR [17]: 0.025 mL/g | Vd [18]: 0.27 L/kg | half-life [19]: 45 min | clearance [20]: 3.5 mL/min/kg
